Data taken from ChEMBL document CHEMBL1949640, “Discovery of substituted biphenyl oxazolidinone inhibitors of cholesteryl ester transfer protein” (ACS Med Chem Lett, 2011).
Blank lines part the entries; values can stand above or below the molecule they belong to.

Key:
[1] = target: T1, Cholesteryl ester transfer protein (Homo sapiens, UniProt P11597); assay: Inhibition of CETP-mediated BODIPY-labeled cholesteryl ester transfer after 45 mins by FRET analysis
T1 sequence (P11597 whole entry): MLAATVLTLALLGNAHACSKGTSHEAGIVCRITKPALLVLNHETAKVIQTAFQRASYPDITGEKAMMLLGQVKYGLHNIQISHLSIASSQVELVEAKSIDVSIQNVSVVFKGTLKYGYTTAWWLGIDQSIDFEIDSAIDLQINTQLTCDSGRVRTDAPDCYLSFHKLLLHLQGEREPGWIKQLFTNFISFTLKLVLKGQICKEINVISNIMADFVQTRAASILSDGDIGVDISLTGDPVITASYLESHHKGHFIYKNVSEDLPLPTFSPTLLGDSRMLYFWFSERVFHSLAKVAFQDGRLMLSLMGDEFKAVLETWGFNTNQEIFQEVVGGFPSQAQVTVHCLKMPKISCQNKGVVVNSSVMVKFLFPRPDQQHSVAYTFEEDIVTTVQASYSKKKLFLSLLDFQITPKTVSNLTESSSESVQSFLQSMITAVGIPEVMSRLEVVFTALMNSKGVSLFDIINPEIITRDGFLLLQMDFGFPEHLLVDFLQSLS
In short: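 Fluorescence transfer assay of cholesteryl ester transfer by CETP. IC50 taken from 10-point titrations, reported as the average of three or more titrations, the average of two, or a single titration.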

[2] = Oral bioavailability in mouse; format: ADME, organism-based; settings: in vivo
Mus musculus = species: Mus musculus; assay: (§1) Clearance in mouse; format: ADME, organism-based; settings: in vivo
[3] = Volume of distribution in mouse; format: ADME, organism-based; settings: in vivo
[4] = as §1; format: ADME, organism-based; settings: in vivo
[5] = target: T2, Cholesteryl ester transfer protein (Homo sapiens) (UniProt P11597); assay: Inhibition of CETP-mediated BODIPY-labeled cholesteryl ester transfer at 100 uM after 45 mins by FRET analysis
T2 sequence (whole entry): T1 sequence (P11597 whole entry)

IC50 [1]: 37.2 µM
SMILES: COc1ccc(C(C)C)cc1-c1ccc(C(F)(F)F)cc1CN1C[C@H](c2ccccc2)OC1=O

IC50 [1]: 0.293 µM
SMILES: COc1ccc(C(C)C)cc1-c1ccc(C(F)(F)F)cc1CN1C[C@@H](c2ccccc2)OC1=O

inhibition [5]: < 50%
SMILES: COc1ccc(C(C)C)cc1-c1ccc(C(F)(F)F)cc1CN1C[C@H](c2cc(C(F)(F)F)cc(C(F)(F)F)c2)OC1=O

The next lines start with the molecule.

SMILES: COc1ccc(C(C)C)cc1-c1ccc(C(F)(F)F)cc1CN1CC(c2cc(C(F)(F)F)cc(C(F)(F)F)c2)OC1=O (racemic)
IC50 [1]: 0.133 µM

SMILES: COc1ccc(C(C)C)cc1-c1ccc(C(F)(F)F)cc1CN1C(=O)OCC1c1cc(C(F)(F)F)cc(C(F)(F)F)c1 (racemic)
IC50 [1]: 14.2 µM

SMILES: COc1ccc(C(C)C)cc1-c1ccc(C(F)(F)F)cc1CN1C[C@@H](c2cc(C(F)(F)F)cc(C(F)(F)F)c2)OC1=O
bioavailability [2]: 4%
clearance (Mus musculus): 31.6 mL/min/kg
Vd [3]: 3.4 L/kg

SMILES: COC(=O)N(Cc1ccccc1)Cc1cc(C(F)(F)F)ccc1-c1cc(C(C)C)ccc1OC
IC50 [1]: 27.3 µM

SMILES: COC(=O)N(Cc1cc(C(F)(F)F)cc(C(F)(F)F)c1)Cc1cc(C(F)(F)F)ccc1-c1cc(C(C)C)ccc1OC
bioavailability [2]: 5%
clearance [4]: 12.8 mL/min/kg
Vd [3]: 3.3 L/kg
